Active and inactive are the calls of the source. The calls are words filed in the database; no cut-off is given here.
Key:
Alternaria mali = experiment: Antifungal activity against Alternaria mali assessed as inhibition of microbial growth by microtiter broth dilution method; assay type: functional
In short: (§1)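 Spore or zoospore suspension, 10 µL, added to wells of a 24-well dish holding 1 mL potato dextrose broth or nutrient broth. Compound dissolved in methanol and tested over 0–100 µg/mL. Plates held at 22–28 °C and read after 2–5 days against an untreated inoculated control. MIC is the lowest concentration with no visible growth.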

Botrytis cinerea = experiment: Antifungal activity against Botryotinia fuckeliana assessed as inhibition of microbial growth by microtiter broth dilution method; assay type: functional; in short: as §1
[1] = test system: Colletotrichum orbiculare; experiment: […] antifungal activity against Colletotrichum orbiculare on […] assessed as inhibition of anthracnose development at 500 ug/mL; assay type: functional, organism-based
Xanthomonas vesicatoria = experiment: Antibacterial activity against Xanthomonas vesicatoria assessed as inhibition of microbial growth by microtiter broth dilution method; assay type: functional
In short: (§2)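 Broth microdilution in 24-well plates. Inoculum of 10⁴ CFU/mL, 10 µL per well, in 1 mL potato dextrose broth or nutrient broth. Compound in methanol, 0–100 µg/mL. Incubated at 22–28 °C for 2–5 days and compared with a compound-free growth control. MIC is the lowest concentration showing no growth.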

[2] = test system: Pectobacterium carotovorum subsp. carotovorum; experiment: Antibacterial activity against Pectobacterium carotovorum subsp. carotovorum assessed as inhibition of microbial growth by microtiter broth dilution method; assay type: functional; in short: as §2
Ralstonia solanacearum = experiment: Antibacterial activity against Ralstonia solanacearum assessed as inhibition of microbial growth by microtiter broth dilution method; assay type: functional
In short: (§3)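 24-well broth dilution. 10 µL of spore or cell suspension went into 1 mL potato dextrose broth or nutrient broth. Bacterial inoculum was 10⁴ CFU/mL. Compound was dissolved in methanol and tested at 0–100 μg/mL. Plates were incubated at 22–28 °C for 2–5 days against a compound-free growth control. MIC was the lowest concentration showing no growth.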

Ilyonectria destructans = experiment: Antifungal activity against Ilyonectria radicicola assessed as inhibition of microbial growth by microtiter broth dilution method; assay type: functional; in short: as §1
[3] = test system: Fusarium oxysporum f. sp. lycopersici; experiment: Antifungal activity against Fusarium oxysporum f. sp. lycopersici assessed as inhibition of microbial growth by microtiter broth dilution method; assay type: functional; in short: as §1
Candida albicans = experiment: Antifungal activity against Candida albicans assessed as inhibition of microbial growth by microtiter broth dilution method; assay type: functional; in short: as §2
Sclerotinia sclerotiorum = experiment: Antifungal activity against Sclerotinia sclerotiorum assessed as inhibition of microbial growth by microtiter broth dilution method; assay type: functional; in short: as §1
Bacillus subtilis = experiment: Antibacterial activity against Bacillus subtilis subsp. subtilis assessed as inhibition of microbial growth by microtiter broth dilution method; assay type: functional; in short: as §2
Cladosporium cucumerinum = experiment: Antifungal activity against Cladosporium cucumerinum assessed as inhibition of microbial growth by microtiter broth dilution method; assay type: functional; in short: as §1
Phytophthora capsici = experiment: Antifungal activity against Phytophthora capsici assessed as inhibition of microbial growth by microtiter broth dilution method; assay type: functional; in short: as §1
Saccharomyces cerevisiae = experiment: Antifungal activity against Saccharomyces cerevisiae assessed as inhibition of microbial growth by microtiter broth dilution method; assay type: functional; in short: as §2
Globisporangium ultimum = experiment: Antifungal activity against Pythium ultimum assessed as inhibition of microbial growth by microtiter broth dilution method; assay type: functional; in short: as §1
[4] = test system: Colletotrichum orbiculare; experiment: […] antifungal activity against Colletotrichum orbiculare on two-leaf stage cucumber plant assessed as inhibition of anthracnose development at 100 ug/mL; assay type: functional, organism-based
In short: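 Cucumber cv. Baekrokdadaki grown at 28 ± 2 °C. Compound in methanol, diluted in 0.1% Tween 20 to 10–500 µg/mL, sprayed on primary leaves 1 day before inoculation. Inoculum was 10⁶ conidia/mL in 0.05% Tween 20, followed by 24 h in a dew chamber at 28 °C. Lesions/cm² on secondary leaves counted at day 6. 6 plants/treatment, 3 replicates; Tween-only control.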

[5] = test system: Colletotrichum orbiculare; experiment: Antifungal activity against Colletotrichum orbiculare assessed as inhibition of microbial growth by microtiter broth dilution method; assay type: functional; in short: as §1
Pyricularia grisea = experiment: Antifungal activity against Magnaporthe grisea assessed as inhibition of microbial growth by microtiter broth dilution method; assay type: functional; in short: as §3
Rhizoctonia solani = experiment: Antifungal activity against Rhizoctonia solani assessed as inhibition of microbial growth by microtiter broth dilution method; assay type: functional; in short: as §1

## O=C(O)C/C=C/c1ccccc1
Alternaria mali
  MIC: 30 µg/mL
Botrytis cinerea
  MIC: > 100 µg/mL
[1]
  inhibition: Active
Xanthomonas vesicatoria
  MIC: 10 µg/mL
[2]
  MIC: 1 µg/mL
Ralstonia solanacearum
  MIC: 0.5 µg/mL
Ilyonectria destructans
  MIC: 30 µg/mL
[3]
  MIC: > 100 µg/mL
Candida albicans
  MIC: > 100 µg/mL
Sclerotinia sclerotiorum
  MIC: > 100 µg/mL
Bacillus subtilis
  MIC: 3 µg/mL
Cladosporium cucumerinum
  MIC: 30 µg/mL
Phytophthora capsici
  MIC: 30 µg/mL
Saccharomyces cerevisiae
  MIC: > 100 µg/mL
Globisporangium ultimum
  MIC: 0.5 µg/mL
[4]
  inhibition: Active
[5]
  MIC: 3 µg/mL
Pyricularia grisea
  MIC: 10 µg/mL
Rhizoctonia solani
  MIC: 30 µg/mL

## N#Cc1c(Cl)c(Cl)c(Cl)c(C#N)c1Cl
[1]
  inhibition: Active
